This note sets out measurements from ChEMBL document CHEMBL3232764, “Influence of the adamantyl moiety on the activity of biphenylacrylohydroxamic acid-based HDAC inhibitors” (Eur J Med Chem, 2014).

For one assay, the system named is IGROV-1. Nature of the assay: Induction of apoptosis in human IGROV1 cells at IC80 after 72 hrs by TUNEL and flow cytometry analysis (reference value: 4%). It is filed as functional. For orientation: Flow cytometry measures light scatter and fluorescence of single cells or particles in a stream.
A further assay addresses T1, Histone deacetylase 11 (Homo sapiens, UniProt Q96DB2).
T1 sequence (Q96DB2 whole entry): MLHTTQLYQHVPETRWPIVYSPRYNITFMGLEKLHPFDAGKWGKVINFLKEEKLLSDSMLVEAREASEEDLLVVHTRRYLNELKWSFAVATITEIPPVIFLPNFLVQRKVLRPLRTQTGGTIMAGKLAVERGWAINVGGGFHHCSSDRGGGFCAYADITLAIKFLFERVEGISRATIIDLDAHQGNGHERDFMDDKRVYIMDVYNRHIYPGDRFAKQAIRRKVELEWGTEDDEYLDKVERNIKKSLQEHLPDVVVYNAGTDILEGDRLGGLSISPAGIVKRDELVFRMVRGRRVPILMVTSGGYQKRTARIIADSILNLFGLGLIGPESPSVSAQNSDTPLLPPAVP
As to the kind of experiment: Inhibition of human HDAC11 using fluorogenic tetrapeptide RHKKAc as substrate.

The next assay deals with T2, Histone deacetylase 8 (Homo sapiens, UniProt Q9BY41).
T2 sequence (Q9BY41 whole entry): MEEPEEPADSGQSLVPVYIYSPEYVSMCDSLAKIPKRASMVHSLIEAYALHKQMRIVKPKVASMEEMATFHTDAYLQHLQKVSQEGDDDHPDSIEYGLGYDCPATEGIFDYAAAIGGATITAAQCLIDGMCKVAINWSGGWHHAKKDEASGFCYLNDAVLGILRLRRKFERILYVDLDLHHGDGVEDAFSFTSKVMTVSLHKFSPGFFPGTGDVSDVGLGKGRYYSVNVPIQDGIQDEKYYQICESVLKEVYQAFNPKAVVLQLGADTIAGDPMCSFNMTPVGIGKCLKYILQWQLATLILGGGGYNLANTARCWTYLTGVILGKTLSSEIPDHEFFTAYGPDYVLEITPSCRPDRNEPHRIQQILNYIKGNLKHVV
As to the kind of experiment: Inhibition of human HDAC8 using fluorogenic tetrapeptide RHKKAc as substrate.

The target of another assay is Histone deacetylase 9 (Homo sapiens, UniProt Q9UKV0). Nature of the assay: Inhibition of human HDAC9 using fluorogenic tetrapeptide RHKKAc as substrate.
For a further assay, the system named is HCT-116. As to the kind of experiment: Antiproliferative activity against human HCT116 cells assessed as growth inhibition after 72 hrs. It is filed as functional, cell-based. As to conditions: HCT-116, 72 h. The procedure, abridged:
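Log-phase cells seeded in duplicate in 6-well plates; drug added 24 h after seeding. Cells harvested 72 h after drug exposure and counted with a cell counter. IC50 = drug concentration giving 50% reduction in cell number versus untreated control.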

In a further assay the target is Histone deacetylase 1 (Homo sapiens, UniProt Q13547). Nature of the assay: Inhibition of human HDAC1 using fluorogenic tetrapeptide RHKKAc as substrate.
The target in assay [1] is T3, Polyamine deacetylase HDAC10 (Homo sapiens, UniProt Q969S8).
T3 sequence (Q969S8 whole entry): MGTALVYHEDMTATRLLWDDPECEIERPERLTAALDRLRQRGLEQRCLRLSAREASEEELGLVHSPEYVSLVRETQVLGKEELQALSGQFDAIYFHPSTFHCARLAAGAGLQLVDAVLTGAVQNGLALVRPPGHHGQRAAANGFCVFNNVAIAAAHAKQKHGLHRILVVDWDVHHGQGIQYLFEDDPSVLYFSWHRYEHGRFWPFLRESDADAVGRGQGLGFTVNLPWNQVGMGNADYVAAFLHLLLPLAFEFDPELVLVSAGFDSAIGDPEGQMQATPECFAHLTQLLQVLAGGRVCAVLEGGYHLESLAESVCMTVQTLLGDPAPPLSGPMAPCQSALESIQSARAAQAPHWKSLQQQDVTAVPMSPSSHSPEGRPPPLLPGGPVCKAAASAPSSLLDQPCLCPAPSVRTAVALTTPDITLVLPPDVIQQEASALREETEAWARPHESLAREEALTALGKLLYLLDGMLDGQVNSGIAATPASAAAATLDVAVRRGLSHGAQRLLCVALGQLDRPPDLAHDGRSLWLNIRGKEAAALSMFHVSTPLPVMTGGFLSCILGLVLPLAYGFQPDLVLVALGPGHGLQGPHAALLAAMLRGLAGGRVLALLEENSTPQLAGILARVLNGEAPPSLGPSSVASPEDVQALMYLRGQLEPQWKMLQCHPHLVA
Nature of the assay: Inhibition of human HDAC10 using fluorogenic tetrapeptide RHKKAc as substrate.

The next assay concerns the target Histone deacetylase 4 (Homo sapiens, UniProt P56524). Nature of the assay: Inhibition of human HDAC4 using fluorogenic tetrapeptide RHKKAc as substrate.
The target of a further assay is Histone deacetylase 5 (Homo sapiens, UniProt Q9UQL6). Nature of the assay: Inhibition of human HDAC5 using fluorogenic tetrapeptide RHKKAc as substrate.
The next assay addresses Histone deacetylase 3 (Homo sapiens, UniProt O15379).

Sequence of Histone deacetylase 3 (O15379 whole entry): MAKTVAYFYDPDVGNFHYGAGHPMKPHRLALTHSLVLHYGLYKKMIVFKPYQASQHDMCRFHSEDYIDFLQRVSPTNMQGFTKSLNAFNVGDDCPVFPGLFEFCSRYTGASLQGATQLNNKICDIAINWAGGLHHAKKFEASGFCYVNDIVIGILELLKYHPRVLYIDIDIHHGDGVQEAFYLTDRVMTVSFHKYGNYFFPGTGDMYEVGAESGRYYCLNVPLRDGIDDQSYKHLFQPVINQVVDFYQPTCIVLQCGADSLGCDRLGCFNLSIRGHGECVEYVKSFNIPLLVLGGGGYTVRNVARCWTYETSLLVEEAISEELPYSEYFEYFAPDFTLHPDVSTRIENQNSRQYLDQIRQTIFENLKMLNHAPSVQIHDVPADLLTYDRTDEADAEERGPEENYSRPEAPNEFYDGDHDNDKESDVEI
Sequence of Histone deacetylase 5 (Q9UQL6 whole entry): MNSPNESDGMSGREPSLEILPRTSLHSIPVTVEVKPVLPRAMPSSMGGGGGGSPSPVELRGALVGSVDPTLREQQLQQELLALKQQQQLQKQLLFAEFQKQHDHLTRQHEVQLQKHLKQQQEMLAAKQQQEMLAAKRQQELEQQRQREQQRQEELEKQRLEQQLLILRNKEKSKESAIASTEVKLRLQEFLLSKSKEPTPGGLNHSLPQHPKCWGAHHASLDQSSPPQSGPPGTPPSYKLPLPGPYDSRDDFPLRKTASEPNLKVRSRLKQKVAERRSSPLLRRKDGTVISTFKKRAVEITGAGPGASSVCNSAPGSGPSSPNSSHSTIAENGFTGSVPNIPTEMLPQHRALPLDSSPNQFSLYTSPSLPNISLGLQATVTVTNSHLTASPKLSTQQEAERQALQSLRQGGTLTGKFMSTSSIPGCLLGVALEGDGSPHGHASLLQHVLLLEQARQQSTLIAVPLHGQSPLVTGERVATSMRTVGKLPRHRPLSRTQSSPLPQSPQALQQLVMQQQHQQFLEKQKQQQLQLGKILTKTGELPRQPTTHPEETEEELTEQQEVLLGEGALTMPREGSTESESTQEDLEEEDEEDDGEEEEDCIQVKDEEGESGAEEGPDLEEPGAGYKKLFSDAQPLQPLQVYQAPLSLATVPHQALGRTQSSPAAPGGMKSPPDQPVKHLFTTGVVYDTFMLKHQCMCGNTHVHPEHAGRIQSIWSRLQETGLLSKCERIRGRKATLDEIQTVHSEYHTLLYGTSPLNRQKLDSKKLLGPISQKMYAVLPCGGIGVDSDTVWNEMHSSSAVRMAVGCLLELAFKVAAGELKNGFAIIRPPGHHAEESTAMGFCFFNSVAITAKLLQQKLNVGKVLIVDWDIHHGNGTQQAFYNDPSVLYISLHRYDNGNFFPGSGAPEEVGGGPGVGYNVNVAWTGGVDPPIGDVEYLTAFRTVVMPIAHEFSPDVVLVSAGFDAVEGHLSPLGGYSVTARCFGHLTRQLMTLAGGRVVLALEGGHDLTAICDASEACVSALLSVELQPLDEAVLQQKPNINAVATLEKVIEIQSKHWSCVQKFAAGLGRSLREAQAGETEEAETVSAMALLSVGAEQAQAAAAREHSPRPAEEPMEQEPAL
Sequence of Histone deacetylase 1 (Q13547 whole entry): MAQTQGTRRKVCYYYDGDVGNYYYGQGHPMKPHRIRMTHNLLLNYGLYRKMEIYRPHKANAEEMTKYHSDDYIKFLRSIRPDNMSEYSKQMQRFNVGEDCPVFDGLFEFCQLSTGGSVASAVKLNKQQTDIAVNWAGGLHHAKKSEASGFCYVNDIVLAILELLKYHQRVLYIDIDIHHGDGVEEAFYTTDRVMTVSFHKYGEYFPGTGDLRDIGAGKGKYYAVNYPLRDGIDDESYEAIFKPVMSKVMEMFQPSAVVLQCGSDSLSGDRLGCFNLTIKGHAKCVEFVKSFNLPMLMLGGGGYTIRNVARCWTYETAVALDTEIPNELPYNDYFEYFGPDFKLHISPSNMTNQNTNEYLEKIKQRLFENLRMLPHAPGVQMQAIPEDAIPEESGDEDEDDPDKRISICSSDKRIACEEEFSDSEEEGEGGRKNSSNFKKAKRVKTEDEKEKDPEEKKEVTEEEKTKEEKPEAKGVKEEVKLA
Sequence of Histone deacetylase 4 (P56524 whole entry): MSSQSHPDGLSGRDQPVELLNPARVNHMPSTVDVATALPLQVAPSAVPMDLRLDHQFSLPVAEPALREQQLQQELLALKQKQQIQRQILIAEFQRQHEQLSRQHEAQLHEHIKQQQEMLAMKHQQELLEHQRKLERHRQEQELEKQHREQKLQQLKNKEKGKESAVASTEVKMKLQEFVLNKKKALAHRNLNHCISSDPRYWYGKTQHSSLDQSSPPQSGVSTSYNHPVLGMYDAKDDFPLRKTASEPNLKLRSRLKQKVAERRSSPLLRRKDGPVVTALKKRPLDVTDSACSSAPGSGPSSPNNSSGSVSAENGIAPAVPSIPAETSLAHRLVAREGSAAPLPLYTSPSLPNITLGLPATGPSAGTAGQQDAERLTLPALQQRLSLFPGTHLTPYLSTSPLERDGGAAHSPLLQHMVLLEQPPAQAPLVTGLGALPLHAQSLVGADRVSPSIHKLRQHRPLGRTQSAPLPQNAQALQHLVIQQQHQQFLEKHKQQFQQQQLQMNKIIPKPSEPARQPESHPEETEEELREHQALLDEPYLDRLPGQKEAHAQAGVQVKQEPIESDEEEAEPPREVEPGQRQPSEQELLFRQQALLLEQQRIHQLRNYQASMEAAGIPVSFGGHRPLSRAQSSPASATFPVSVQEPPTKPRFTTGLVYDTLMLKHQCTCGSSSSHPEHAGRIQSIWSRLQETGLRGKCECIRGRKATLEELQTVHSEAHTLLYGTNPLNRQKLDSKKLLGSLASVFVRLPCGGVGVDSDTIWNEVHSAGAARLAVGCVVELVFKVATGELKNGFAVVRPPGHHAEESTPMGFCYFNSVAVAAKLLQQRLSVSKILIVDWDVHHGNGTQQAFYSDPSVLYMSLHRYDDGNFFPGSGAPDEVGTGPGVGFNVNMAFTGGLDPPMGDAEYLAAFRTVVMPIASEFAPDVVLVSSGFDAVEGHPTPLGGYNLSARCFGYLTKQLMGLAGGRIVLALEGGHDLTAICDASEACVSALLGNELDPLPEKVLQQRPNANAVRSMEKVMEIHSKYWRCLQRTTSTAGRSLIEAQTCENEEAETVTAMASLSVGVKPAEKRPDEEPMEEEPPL
Sequence of Histone deacetylase 9 (Q9UKV0 whole entry): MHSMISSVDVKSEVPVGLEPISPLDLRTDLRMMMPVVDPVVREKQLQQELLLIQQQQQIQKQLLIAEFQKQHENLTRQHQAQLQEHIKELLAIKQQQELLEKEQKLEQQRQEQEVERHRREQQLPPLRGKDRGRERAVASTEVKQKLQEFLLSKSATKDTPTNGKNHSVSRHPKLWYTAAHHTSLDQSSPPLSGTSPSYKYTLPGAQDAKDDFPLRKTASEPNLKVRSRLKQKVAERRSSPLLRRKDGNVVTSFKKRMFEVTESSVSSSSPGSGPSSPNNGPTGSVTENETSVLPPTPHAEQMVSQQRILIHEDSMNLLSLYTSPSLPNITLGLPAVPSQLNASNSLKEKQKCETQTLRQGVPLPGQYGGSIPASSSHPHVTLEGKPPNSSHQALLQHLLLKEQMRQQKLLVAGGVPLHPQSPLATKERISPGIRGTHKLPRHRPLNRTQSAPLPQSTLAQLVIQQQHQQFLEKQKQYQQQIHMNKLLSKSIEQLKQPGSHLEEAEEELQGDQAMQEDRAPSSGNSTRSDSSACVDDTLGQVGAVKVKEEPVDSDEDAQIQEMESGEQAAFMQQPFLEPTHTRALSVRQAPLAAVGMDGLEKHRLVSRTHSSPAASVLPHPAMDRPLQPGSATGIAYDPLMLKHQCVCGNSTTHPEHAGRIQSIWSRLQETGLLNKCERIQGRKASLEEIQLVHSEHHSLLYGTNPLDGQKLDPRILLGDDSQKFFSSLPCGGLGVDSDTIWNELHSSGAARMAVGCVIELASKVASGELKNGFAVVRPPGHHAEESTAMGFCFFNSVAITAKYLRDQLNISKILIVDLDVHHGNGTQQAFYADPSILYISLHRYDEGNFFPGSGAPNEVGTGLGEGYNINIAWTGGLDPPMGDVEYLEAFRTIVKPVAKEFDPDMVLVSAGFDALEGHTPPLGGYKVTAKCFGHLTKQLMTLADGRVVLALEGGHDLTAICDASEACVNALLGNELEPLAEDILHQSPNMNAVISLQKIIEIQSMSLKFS

`COc1ccc(-c2ccc(/C=C/C=C/C(=O)NO)cc2)cc1C12CC3CC(CC(C3)C1)C2` gave an Activity with IGROV-1 of 52%. The IC50 at Histone deacetylase 11 was 38.1 µM; against Histone deacetylase 8, 30.6 µM; against Histone deacetylase 9, more than 100 µM; in the assay with HCT-116, 1.8 µM; against Histone deacetylase 1, 60.1 µM; in assay [1], more than 100 µM. Besides, the half-inhibitory concentration (IC50) against Histone deacetylase 4, on Histone deacetylase 5 and on Histone deacetylase 3 was more than 100 µM in each case.
In turn, `COc1ccc(-c2ccc(/C=C/C=C/C(=O)NO)cc2)cc1` came in with an Activity with IGROV-1 of 91%. The IC50 was more than 100 µM at Histone deacetylase 11; 1.56 µM against Histone deacetylase 8; more than 100 µM at Histone deacetylase 9; 2.4 µM in the assay on HCT-116; more than 100 µM on Histone deacetylase 1; more than 100 µM in assay [1]. The IC50 at Histone deacetylase 4, on Histone deacetylase 5 and on Histone deacetylase 3 was more than 100 µM throughout.

What is called IC50 is the concentration needed to halve the response being measured.
